Measurements: ChEMBL document CHEMBL2429814 (J Med Chem, 2013)
Values belong to the molecule of their own block, whether it stands above or below them.

What was measured:
[1] = target: T1, Metabotropic glutamate receptor 5 (Homo sapiens, UniProt P41594); assay: Positive allosteric modulation of mGluR5 (unknown origin)
[2] = target: T2, Metabotropic glutamate receptor 5 (Rattus norvegicus, UniProt P31424); assay: Positive allosteric modulation of rat mGluR5 stably expressed in CHO cells assessed as calcium mobilization; format: functional, cell-based
T2 sequence (P31424 whole entry): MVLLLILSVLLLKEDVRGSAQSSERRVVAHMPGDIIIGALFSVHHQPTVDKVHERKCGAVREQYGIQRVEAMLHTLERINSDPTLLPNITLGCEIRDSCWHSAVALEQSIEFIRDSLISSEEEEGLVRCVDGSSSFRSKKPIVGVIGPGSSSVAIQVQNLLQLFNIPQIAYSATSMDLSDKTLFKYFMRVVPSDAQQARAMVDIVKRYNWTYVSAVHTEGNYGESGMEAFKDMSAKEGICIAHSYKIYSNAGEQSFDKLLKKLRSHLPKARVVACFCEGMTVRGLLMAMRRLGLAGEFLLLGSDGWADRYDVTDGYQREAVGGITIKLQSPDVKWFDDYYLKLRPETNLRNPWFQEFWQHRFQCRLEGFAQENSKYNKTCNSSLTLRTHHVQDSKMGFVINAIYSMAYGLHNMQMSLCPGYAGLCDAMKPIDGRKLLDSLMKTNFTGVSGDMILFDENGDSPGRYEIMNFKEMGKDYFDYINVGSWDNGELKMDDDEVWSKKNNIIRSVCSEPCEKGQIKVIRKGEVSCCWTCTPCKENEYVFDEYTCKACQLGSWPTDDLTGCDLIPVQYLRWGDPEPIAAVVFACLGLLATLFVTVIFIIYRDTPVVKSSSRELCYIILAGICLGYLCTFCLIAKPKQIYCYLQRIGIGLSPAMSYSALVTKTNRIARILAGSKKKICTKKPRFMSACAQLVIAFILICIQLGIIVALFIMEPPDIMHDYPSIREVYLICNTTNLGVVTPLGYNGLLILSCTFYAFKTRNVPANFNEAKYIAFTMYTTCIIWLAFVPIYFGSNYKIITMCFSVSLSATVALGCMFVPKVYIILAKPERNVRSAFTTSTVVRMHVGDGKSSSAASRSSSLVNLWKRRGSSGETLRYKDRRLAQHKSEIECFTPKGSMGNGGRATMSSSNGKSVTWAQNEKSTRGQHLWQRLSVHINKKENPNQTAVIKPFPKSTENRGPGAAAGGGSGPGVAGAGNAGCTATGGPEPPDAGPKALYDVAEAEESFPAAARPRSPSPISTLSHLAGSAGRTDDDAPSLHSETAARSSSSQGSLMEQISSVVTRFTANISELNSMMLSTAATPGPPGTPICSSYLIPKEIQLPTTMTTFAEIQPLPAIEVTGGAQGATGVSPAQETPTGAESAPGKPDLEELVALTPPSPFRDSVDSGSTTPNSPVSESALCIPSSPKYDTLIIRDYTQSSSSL

[3] = Protein binding in (unknown origin) plasma; format: ADME, cell-free; settings: read-out: PPB (converted)
[4] = Ratio of drug level in brain to plasma in (unknown origin); format: ADME, cell-free; settings: brain and plasma; read-out: BPR
[5] = target: Metabotropic glutamate receptor 5 (Rattus norvegicus) (UniProt P31424); assay: Positive allosteric modulation of rat mGluR5 stably expressed in HEK293 cells assessed as increase in intracellular calcium level by Fluo-4AM dye-based fluorescence assay relative to glutamate; format: functional, cell-based
Chain of Metabotropic glutamate receptor 5 (Rattus norvegicus) (P31424 21-1203 limits assumed): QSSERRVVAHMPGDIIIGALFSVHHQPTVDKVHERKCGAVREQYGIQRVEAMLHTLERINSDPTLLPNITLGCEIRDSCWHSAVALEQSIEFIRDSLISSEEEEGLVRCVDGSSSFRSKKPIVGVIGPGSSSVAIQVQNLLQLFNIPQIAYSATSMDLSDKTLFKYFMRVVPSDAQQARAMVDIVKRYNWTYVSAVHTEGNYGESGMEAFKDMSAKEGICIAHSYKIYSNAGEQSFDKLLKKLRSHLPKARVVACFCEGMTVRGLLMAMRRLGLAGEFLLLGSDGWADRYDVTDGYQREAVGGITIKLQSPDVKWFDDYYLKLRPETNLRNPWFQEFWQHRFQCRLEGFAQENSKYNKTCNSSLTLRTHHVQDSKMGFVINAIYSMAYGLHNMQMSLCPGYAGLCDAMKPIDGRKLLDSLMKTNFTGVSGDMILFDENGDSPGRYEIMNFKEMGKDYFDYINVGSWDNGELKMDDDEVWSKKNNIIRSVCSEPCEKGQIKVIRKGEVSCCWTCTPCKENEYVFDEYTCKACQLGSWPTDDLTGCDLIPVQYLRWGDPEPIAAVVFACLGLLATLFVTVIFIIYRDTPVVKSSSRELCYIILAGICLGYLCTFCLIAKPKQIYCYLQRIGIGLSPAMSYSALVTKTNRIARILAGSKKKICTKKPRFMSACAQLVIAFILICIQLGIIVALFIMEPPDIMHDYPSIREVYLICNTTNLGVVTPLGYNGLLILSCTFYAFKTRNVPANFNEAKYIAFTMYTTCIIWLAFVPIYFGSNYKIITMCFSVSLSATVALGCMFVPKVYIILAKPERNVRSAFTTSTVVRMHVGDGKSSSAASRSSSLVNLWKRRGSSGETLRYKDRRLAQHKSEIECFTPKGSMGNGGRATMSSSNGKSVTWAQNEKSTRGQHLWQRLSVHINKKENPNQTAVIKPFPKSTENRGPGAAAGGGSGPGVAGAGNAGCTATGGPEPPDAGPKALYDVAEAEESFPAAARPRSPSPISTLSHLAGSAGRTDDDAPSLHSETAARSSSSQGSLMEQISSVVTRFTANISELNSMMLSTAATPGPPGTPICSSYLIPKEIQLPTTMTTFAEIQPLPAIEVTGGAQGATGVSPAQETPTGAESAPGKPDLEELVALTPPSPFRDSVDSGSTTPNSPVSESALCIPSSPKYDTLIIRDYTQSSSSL

[6] = Agonist activity at rat mGluR5 T780A mutant stably expressed in HEK293 cells assessed as increase in intracellular calcium level at 1 to 100 uM by Fluo-4AM dye-based fluorescence assay; format: cell-based; settings: hek293, 100 µM
[7] = target: Metabotropic glutamate receptor 5 (Rattus norvegicus) (UniProt P31424); assay: Potentiation of rat mGluR5 receptor stably expressed in HEK293 cells assessed as fold shift in glutamate concentration response curve at 10 uM relative to control; format: cell-based
In short: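 HEK293 cells stably expressing rat mGlu5 were loaded with Fluo-4AM. Compound at 10 µM, or vehicle, was added, and a glutamate concentration-response curve followed 140 s later. The fold leftward shift of the glutamate curve was read from calcium fluorescence. Values are means of three independent experiments in triplicate.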

[8] = target: T2, Metabotropic glutamate receptor 5; assay: Positive allosteric modulation of rat mGluR5 stably expressed in HEK293 cells assessed as increase in intracellular calcium level by Fluo-4AM dye-based fluorescence assay; format: functional, cell-based
In short: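 HEK293 cells stably expressing rat mGlu5 (low receptor density line), 15,000 cells/well, grown overnight at 37°C/5% CO2. Loaded with Fluo-4AM for 50 min at 37°C in HBSS with 20 mM HEPES, 2.5 mM probenecid, pH 7.4. Triple add: compound, then EC20 glutamate 140 s later, then EC80 glutamate 60 s later. Calcium fluorescence read over time. Values are means of ≥3 independent experiments run in duplicate or triplicate.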

[9] = Agonist activity at rat mGluR5 W784A mutant stably expressed in HEK293 cells assessed as increase in intracellular calcium level at 1 to 100 uM by Fluo-4AM dye-based fluorescence assay; format: cell-based; settings: hek293, 100 µM
[10] = target: T1, Metabotropic glutamate receptor 5; assay: Positive allosteric modulation of human mGluR5
[11] = target: T2, Metabotropic glutamate receptor 5; assay: Positive allosteric modulation of rat mGluR5
[12] = target: Metabotropic glutamate receptor 5 (Rattus norvegicus) (UniProt P31424); assay: Positive allosteric modulation of mGluR5 in rat cortical neurons at 1 uM relative to DHPG
[13] = target: T2, Metabotropic glutamate receptor 5; assay: Antagonist activity at rat mGluR5 stably expressed in HEK293 cells assessed as inhibition of glutamate-induced intracellular calcium level by Fluo-4AM dye-based fluorescence assay; format: functional, cell-based
[14] = target: Metabotropic glutamate receptor 5 (Rattus norvegicus) (UniProt P31424); assay: Antagonist activity at rat mGluR5 stably expressed in HEK293 cells assessed as inhibition of glutamate-induced intracellular calcium level by Fluo-4AM dye-based fluorescence assay relative to control; format: functional, cell-based; settings: concentration not given here

T1 sequence (P41594 whole entry): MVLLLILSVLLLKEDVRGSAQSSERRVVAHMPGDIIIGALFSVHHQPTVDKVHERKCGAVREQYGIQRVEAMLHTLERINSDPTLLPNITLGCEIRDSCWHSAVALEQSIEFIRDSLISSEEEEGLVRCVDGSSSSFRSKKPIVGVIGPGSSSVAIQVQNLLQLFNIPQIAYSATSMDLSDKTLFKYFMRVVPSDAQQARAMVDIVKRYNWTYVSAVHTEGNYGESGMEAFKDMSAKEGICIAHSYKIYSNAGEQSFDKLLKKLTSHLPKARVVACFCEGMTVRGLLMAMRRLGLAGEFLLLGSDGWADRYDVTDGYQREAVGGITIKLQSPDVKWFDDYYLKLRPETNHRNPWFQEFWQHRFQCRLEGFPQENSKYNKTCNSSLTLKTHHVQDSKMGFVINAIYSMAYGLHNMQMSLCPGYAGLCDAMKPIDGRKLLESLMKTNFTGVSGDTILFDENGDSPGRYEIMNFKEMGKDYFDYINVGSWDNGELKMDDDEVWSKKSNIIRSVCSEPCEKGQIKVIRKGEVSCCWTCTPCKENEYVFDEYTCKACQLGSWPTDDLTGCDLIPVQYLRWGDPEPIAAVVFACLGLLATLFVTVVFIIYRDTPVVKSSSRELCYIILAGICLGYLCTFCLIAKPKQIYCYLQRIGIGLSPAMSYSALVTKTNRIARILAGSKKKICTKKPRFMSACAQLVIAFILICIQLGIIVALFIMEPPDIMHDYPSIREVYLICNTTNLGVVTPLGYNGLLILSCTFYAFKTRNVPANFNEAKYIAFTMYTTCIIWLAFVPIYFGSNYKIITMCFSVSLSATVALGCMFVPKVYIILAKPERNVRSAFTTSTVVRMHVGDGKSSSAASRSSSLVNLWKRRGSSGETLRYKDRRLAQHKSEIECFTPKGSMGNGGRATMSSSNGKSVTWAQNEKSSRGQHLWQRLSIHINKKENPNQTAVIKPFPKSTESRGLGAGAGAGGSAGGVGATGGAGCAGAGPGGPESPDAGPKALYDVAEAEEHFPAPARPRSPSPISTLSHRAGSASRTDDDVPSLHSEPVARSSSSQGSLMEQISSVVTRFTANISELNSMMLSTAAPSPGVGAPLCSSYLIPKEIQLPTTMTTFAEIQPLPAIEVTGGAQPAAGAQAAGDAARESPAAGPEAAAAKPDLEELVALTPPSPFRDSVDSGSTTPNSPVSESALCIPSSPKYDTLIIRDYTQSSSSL

EC50 [1]: 2600 nM
Structure (SMILES): Fc1cccc(/C=N/N=C/c2cccc(F)c2)c1

Structure (SMILES): O=C(NC1CCC1)c1ccc(C#Cc2cccc(F)c2)nc1
EC50 [2]: 39 nM
fraction unbound [3]: 0.011
Kp [4]: 0.13

Structure (SMILES): C[C@@H](NC(=O)c1ccc(C#Cc2ccccn2)cn1)C(C)(C)O
Efficacy [5]: 57.5%
Activity [6]: Not Active
fold change (FC) [7]: 1.7
EC50 ([8]; read-out: EC50): 41.3 nM
EC50 ([8]; read-out: pEC50 (converted)): 93.3 nM
Activity [9]: Active

Structure (SMILES): CC(C)NC(=O)c1ccc(C#Cc2ccncc2)cn1
EC50 [10]: 33 nM
EC50 [11]: 24 nM
fold change (FC) [12]: 2

Structure (SMILES): CC1(NC(=O)c2ccc(C#Cc3ccccn3)cn2)COC1
IC50 [13]: 731 nM
inhibition [14]: 16.7%
